How the values were obtained:
[1] = system: Human immunodeficiency virus 1; experiment: Antiviral activity against HIV1 in human MT4 cell assessed as inhibition of virus spread in presence of 10% fetal bovine serum; type: functional; conditions: Human immunodeficiency virus 1, MT4; read-out: CIC95
In short: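 Spread of HIV-1 infection in MT-4 human T-lymphoid cell culture with 10% fetal bovine serum; CIC95 is the concentration inhibiting spread by ≥95%; mean of at least three independent experiments.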

[2] = system: Human immunodeficiency virus 1; experiment: Antiviral activity against HIV1 in human MT4 cell assessed as inhibition of virus spread in presence of 50% normal human serum; type: functional; conditions: Human immunodeficiency virus 1, MT4; read-out: CIC95
In short: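 Spread of HIV-1 infection in MT-4 human T-lymphoid cell culture with 50% normal human serum; CIC95 is the concentration inhibiting spread by ≥95%; mean of at least three independent experiments.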

[3] = Protein binding in rat plasma; type: ADME, cell-free; conditions: read-out: PPB (converted)
In short: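 Plasma protein binding was measured by ultrafiltration after a 1 h incubation of compound in plasma at 37 °C.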

[4] = Protein binding in dog plasma; type: ADME, cell-free, Canis lupus familiaris; conditions: read-out: PPB (converted)
In short: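 Plasma protein binding measured by ultrafiltration after incubation at 37 °C for 1 h.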

Liver microsomes [5] = experiment: Metabolic stability in rat liver microsomes in presence of NADPH and UDPGA; type: ADME, Microsome
In short: (§1)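 Multiple time points over 1 h: compound 1 µM with liver microsomes 1 mg/mL, in the presence of both UDPGA and NADPH; degradation followed by LC/MS/MS.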

Liver [6] = experiment: Metabolic stability in dog liver microsomes in presence of NADPH and UDPGA; type: ADME, Canis lupus familiaris, Microsome; in short: as §1
[7] = Oral bioavailability in rat at 3 mg/kg; type: ADME, organism-based; conditions: in vivo
In short: (§2)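 In vivo PK: iv dosing in DMSO/PEG400/H₂O mixtures, oral dosing as methylcellulose suspension. Half-life was taken after iv dosing; AUC and Cmax after po dosing.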

[8] = Plasma clearance in rat at 3 mg/kg, po or 3 mg/kg, iv; type: ADME, organism-based; in short: as §2
[9] = Plasma clearance in dog at 1 mg/kg, iv or 2 mg/kg, po; type: ADME, organism-based, Canis lupus familiaris; in short: as §2
[10] = Inhibition of recombinant HIV1 integrase strand transfer activity
[11] = Oral bioavailability in dog at 2 mg/kg; type: ADME, organism-based, Canis lupus familiaris; conditions: in vivo; in short: as §2
Homo sapiens = organism: Homo sapiens; experiment: Protein binding in human plasma; conditions: read-out: PPB (converted)
Liver microsomes [12] = experiment: Metabolic stability in rat liver microsomes in presence of NADPH; type: ADME, Microsome
In short: (§3)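 Liver microsomes (1 mg/mL) with test compound at 2 µM, incubated with UDPGA or NADPH; degradation measured by LC/MS/MS after 1 h.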

Liver [13] = experiment: Metabolic stability in dog liver microsomes in presence of NADPH; type: ADME, Canis lupus familiaris, Microsome; in short: as §3
Liver microsomes [14] = experiment: Metabolic stability in human liver microsomes in presence of NADPH; type: ADME, Microsome; in short: as §3
Liver microsomes [15] = experiment: Metabolic stability in rat liver microsomes in presence of UDPGA; type: ADME, Microsome
Liver [16] = experiment: Metabolic stability in dog liver microsomes in presence of UDPGA; type: ADME, Canis lupus familiaris, Microsome
Liver microsomes [17] = experiment: Metabolic stability in human liver microsomes in presence of UDPGA; type: ADME, Microsome; in short: as §3
[18] = Oral bioavailability in dog at 4 mg/kg; type: ADME, organism-based, Canis lupus familiaris; conditions: in vivo; in short: as §2
[19] = Plasma clearance in dog at 1 mg/kg, iv or 4 mg/kg, po; type: ADME, organism-based, Canis lupus familiaris; in short: as §2
[20] = Half life in rat at 3 mg/kg, iv; type: ADME, organism-based; set-up: dose 3 mg/kg, route intravenous; conditions: in vivo; in short: as §2
[21] = Half life in dog at 1 mg/kg, iv; type: ADME, organism-based, Canis lupus familiaris; set-up: dose 1 mg/kg, route intravenous; conditions: in vivo; in short: as §2
[22] = AUC in rat at 3 mg/kg, po; type: ADME, organism-based; set-up: dose 3 mg/kg, route oral; conditions: plasma; in short: as §2
[23] = AUC in rat at 10 mg/kg, po; type: ADME, organism-based; set-up: dose 10 mg/kg, route oral; conditions: plasma; in short: as §2
[24] = Cmax in rat at 3 mg/kg, po; type: ADME, organism-based; set-up: dose 3 mg/kg, route oral; conditions: in vivo; in short: as §2
[25] = Cmax in rat at 10 mg/kg, po; type: ADME, organism-based; set-up: dose 10 mg/kg, route oral; conditions: in vivo; in short: as §2
[26] = Volume of distribution at steady state in rat at 3 mg/kg, iv or 3 mg/kg, po; type: ADME, organism-based; conditions: in vivo, read-out: Vdss
[27] = Volume of distribution at steady state in dog at 1 mg/kg, iv or 4 mg/kg, po; type: ADME, organism-based, Canis lupus familiaris; conditions: in vivo, read-out: Vdss
In short: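 Dogs received 1 mg/kg intravenously in DMSO/PEG400/H₂O (20%-40%-40%) and 4 mg/kg orally as a 1% methylcellulose suspension. Volume of distribution was derived from the plasma concentration data.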

Row | Compound | IC95 [1] [µM] | IC95 [2] [µM] | IC50 [10] [nM] | other results
1 | CN1CCN(S(=O)(=O)N(C)[C@H]2CCCn3c2nc(C(=O)NCc2ccc(F)cc2)c(O)c3=O)CC1 | 0.006 | 0.006 | 7 | fraction unbound [3]: 0.24; fraction unbound [4]: 0.18; Stability (Liver microsomes [5]): 10 µL/min/mg; Stability (Liver [6]): 8 µL/min/mg; bioavailability [7]: 15%; clearance [8]: 98 mL/min/kg; clearance [9]: 23 mL/min/kg
2 | CN(C)S(=O)(=O)N(C)[C@H]1CCCn2c1nc(C(=O)NCc1ccc(F)cc1)c(O)c2=O | 0.012 | 0.031 | 5 | bioavailability [7]: 49%; bioavailability [11]: 16%; clearance [8]: 14 mL/min/kg; clearance [9]: 3.8 mL/min/kg; fraction unbound (Homo sapiens): 0.13
3 | CN(C(=O)CS(=O)(=O)N(C)C)[C@H]1CCCn2c1nc(C(=O)NCc1ccc(F)cc1)c(O)c2=O | 0.016 | 0.031 | 7 | Stability (Liver microsomes [12]): 51 %/hr; Stability (Liver [13]): 15 %/hr; Stability (Liver microsomes [14]): 36 %/hr; Stability (Liver microsomes [15]): 47 %/hr; Stability (Liver [16]): 24 %/hr; Stability (Liver microsomes [17]): 46 %/hr; fraction unbound [3]: 0.26; fraction unbound [4]: 0.29; bioavailability [7]: 17%; clearance [8]: 55 mL/min/kg; fraction unbound (Homo sapiens): 0.22
4 | CN(C)C(=O)C(=O)N(C)[C@H]1CCCn2c1nc(C(=O)NCc1ccc(F)cc1)c(O)c2=O | 0.033 | 0.043 | 12 | fraction unbound [3]: 0.16; fraction unbound [4]: 0.34; bioavailability [7]: 47%; clearance [8]: 11 mL/min/kg; bioavailability [18]: 39%; clearance [19]: 15 mL/min/kg; half-life [20]: 840 min; half-life [21]: 102 min; AUC [22]: 2.5 µM·h; AUC [23]: 3.8 µM·h; Cmax [24]: 2000 nM; Cmax [25]: 2500 nM; Vd [26]: 3 L/kg; Vd [27]: 1.2 L/kg; fraction unbound (Homo sapiens): 0.37
5 | CN(C1CCCCn2c1nc(C(=O)NCc1ccc(F)cc1)c(O)c2=O)S(C)(=O)=O (racemic) | 0.031 | 0.125 | 16 | 
6 | CN(C(=O)C(F)F)C1CCCn2c1nc(C(=O)NCc1ccc(F)cc1)c(O)c2=O (racemic) | 0.5 | 1 | 18 | 
7 | CC(=O)N(C)C1CCCCn2c1nc(C(=O)NCc1ccc(F)cc1)c(O)c2=O (racemic) | 0.25 | 0.5 | 8 | 
8 | CC(=O)N(C)C1CCn2c1nc(C(=O)NCc1ccc(F)cc1)c(O)c2=O (racemic) | > 1 | > 1 | 9 | 
9 | CC(=O)N(C)C1CCCn2c1nc(C(=O)NCc1ccc(F)cc1)c(O)c2=O (racemic) | 1 | 1 | 6 | 
10 | CN(C(=O)CS(C)(=O)=O)C1CCCCn2c1nc(C(=O)NCc1ccc(F)cc1)c(O)c2=O (racemic) | 0.063 | 0.125 | 17 | 
11 | CN(C)S(=O)(=O)N(C)C1CCCn2c1nc(C(=O)NCc1ccc(F)cc1)c(O)c2=O (racemic) | 0.016 | 0.021 | 5 | 
12 | CN(C)S(=O)(=O)N(C)C1CCn2c1nc(C(=O)NCc1ccc(F)cc1)c(O)c2=O (racemic) | > 1 | > 1 | 45 | 
13 | CN(C)S(=O)(=O)N(C)C1CCCCn2c1nc(C(=O)NCc1ccc(F)cc1)c(O)c2=O (racemic) | 0.031 | 0.125 | 10 | 
14 | Cc1nn(C)c(C)c1S(=O)(=O)N(C)C1CCCn2c1nc(C(=O)NCc1ccc(F)cc1)c(O)c2=O (racemic) | 0.021 | 0.063 | 7 | Stability (Liver microsomes [15]): 94 %/hr; Stability (Liver [16]): 78 %/hr; Stability (Liver microsomes [17]): 90 %/hr
15 | CS(=O)(=O)CC(=O)NC1CCCn2c1nc(C(=O)NCc1ccc(F)cc1)c(O)c2=O (racemic) | 1 | 1 | 7 | 
16 | CN(C(=O)CS(C)(=O)=O)C1CCCn2c1nc(C(=O)NCc1ccc(F)cc1)c(O)c2=O (racemic) | 0.016 | 0.022 | 6 | fraction unbound (Homo sapiens): 0.3
17 | CN(C(=O)CS(=O)(=O)N(C)C)C1CCCn2c1nc(C(=O)NCc1ccc(F)cc1)c(O)c2=O (racemic) | 0.016 | 0.047 | 9 | fraction unbound (Homo sapiens): 0.19
18 | CN(C1CCCn2c1nc(C(=O)NCc1ccc(F)cc1)c(O)c2=O)S(C)(=O)=O (racemic) | 0.026 | 0.086 | 12 | Stability (Liver microsomes [15]): 88 %/hr; Stability (Liver [16]): 29 %/hr; Stability (Liver microsomes [17]): 74 %/hr; bioavailability [7]: 47%; clearance [8]: 48 mL/min/kg
19 | CN(C(=O)Cn1cccn1)C1CCCn2c1nc(C(=O)NCc1ccc(F)cc1)c(O)c2=O (racemic) | > 1 | > 1 | 3 | 
20 | CN(C(=O)c1nc2ncccn2n1)C1CCCn2c1nc(C(=O)NCc1ccc(F)cc1)c(O)c2=O (racemic) | 0.25 | 0.25 | 10 | 

— ChEMBL document CHEMBL1143246, “Design and synthesis of bicyclic pyrimidinones as potent and orally bioavailable HIV-1 integrase inhibitors” (J Med Chem, 2008)
